Measured values: article PMC11389331 (BMC Biology, 2024)

Legend:
B. dioryctriae [1] = settings: cited from earlier work
B. dioryctriae [2] = assay: Y-tube olfactometer assay; format: in vivo, Baryscapus dioryctriae; settings: 20 μL test chemical vs paraffin oil, chi-square test
Method in brief: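 Binary Y-tube (1.1 cm diameter, 6 cm base and arms, 60° between arms) used with wasps reared at 25 ± 1 °C, 50 ± 5% RH. One arm held 20 × 50 mm filter paper loaded with 20 μL test chemical; the other held 20 μL paraffin oil. After every five wasps, the tube was cleaned with dehydrated alcohol and air-dried, and odour sides were swapped.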

| SMILES | effect on reproductive efficiency of B. dioryctriae (B. dioryctriae [1]) | behavioral response (attraction) of B. dioryctriae adults (B. dioryctriae [2]) |
| --- | --- | --- |
| CCCCCC=C(C=O)CCCC [2-butyl-2-octenal] | significantly improve |  |
| C=C1CC[C@H]2O[C@]2(C)CC[C@@H]2[C@@H]1CC2(C)C [Caryophyllene oxide] |  | does not attract |
| CC1=CCC(C(C)C)=CC1 [g-Terpinene] |  | significantly attract |
| CC1=CCC2CC1C2(C)C (stereo not drawn) [α-Pinene] |  | significantly attract |
